Assay results reported in ChEMBL document CHEMBL3259708, “Thienoquinolines as novel disruptors of the PKCε/RACK2 protein-protein interaction” (J Med Chem, 2014).
The source made the active and inactive calls. The rule behind the calls is not given here.

Legend:
[1] = target: T1, Protein kinase C epsilon type (Homo sapiens) (UniProt Q02156); test: (§1) Inhibition of recombinant PKCepsilon (unknown origin)-MBP-tagged RACK2 interaction after 1 hr by ELISA-based assay relative to untreated control; set-up: residual binding, % of control: concentration or dose not given beside the values; conditions: for residual binding, % of control: values are per cent of control
T1 sequence (whole entry): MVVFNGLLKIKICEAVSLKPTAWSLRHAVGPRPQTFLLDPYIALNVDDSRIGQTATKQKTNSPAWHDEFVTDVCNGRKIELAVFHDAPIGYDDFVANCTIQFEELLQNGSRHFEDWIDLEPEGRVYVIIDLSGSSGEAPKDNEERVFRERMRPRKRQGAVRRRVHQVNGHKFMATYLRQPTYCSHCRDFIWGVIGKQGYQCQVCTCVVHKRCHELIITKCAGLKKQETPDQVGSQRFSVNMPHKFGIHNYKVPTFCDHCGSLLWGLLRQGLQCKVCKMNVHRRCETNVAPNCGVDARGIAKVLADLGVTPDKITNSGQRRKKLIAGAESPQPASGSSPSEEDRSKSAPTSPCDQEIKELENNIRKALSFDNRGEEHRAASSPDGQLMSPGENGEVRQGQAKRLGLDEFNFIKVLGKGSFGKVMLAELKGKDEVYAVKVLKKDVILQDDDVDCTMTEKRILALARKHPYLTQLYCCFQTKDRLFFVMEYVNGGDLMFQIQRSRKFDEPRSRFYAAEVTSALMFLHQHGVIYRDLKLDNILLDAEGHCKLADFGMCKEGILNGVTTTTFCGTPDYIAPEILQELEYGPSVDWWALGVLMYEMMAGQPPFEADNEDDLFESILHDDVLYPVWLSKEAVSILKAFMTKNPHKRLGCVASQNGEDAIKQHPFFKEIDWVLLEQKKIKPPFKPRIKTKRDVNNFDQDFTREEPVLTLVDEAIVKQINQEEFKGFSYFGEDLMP
Method in brief: (§2)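 ELISA: plates coated with 100 ng recombinant PKCε in 20 mM Tris-HCl/100 mM NaCl pH 7.5 overnight at 4 °C, blocked with 3% BSA; PKCε activated 10 min at 30 °C with 60 μg/mL phosphatidylserine and 100 nM TPA; RACK2-MBP preincubated with agent 30 min, then 500 ng added for 1 h binding; anti-RACK2/HRP detection, ABTS at 420 nm; four experiments, quadruplicates, normalized to control; IC50 via CalcuSyn.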

[2] = target: T2, Protein kinase C epsilon type (Homo sapiens, UniProt Q02156); test: as §1; method in brief: as §2
T2 sequence (Q02156 whole entry): T1 sequence (whole entry)

Gallus gallus = species on record: Gallus gallus; test: Antiangiogenic activity in chicken egg assessed as inhibition of VEGF-induced angiogenesis at 10 ng after 5 days by microscopic analysis; assay type: functional
Method in brief: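 Hen eggs incubated 3 days at 37 °C, opened, incubated 7 more days; VEGF and test agent added on day 10; after 5 further days, vessel formation inspected by microscope.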

[3] = target: T1, Protein kinase C epsilon type (Homo sapiens); test: Inhibition of recombinant PKCepsilon (unknown origin)-MBP-tagged RACK2 interaction at 10 uM after 1 hr by ELISA-based assay relative to untreated control; conditions: values are per cent of control; method in brief: as §2
[4] = target: T1, Protein kinase C epsilon type (Homo sapiens); test: Inhibition of phosphorylated form of PKCepsilon translocation to cell membrane in human PC3 cells at 25 to 50 uM by densitometric analysis; assay type: cell-based; conditions: PC-3
Method in brief: (§3)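 PC-3 cells starved 16 h, agent 30 min, then 50 nM TPA 5 min; lysed and split into cytosolic and membrane fractions; Western blot for PKCε, PKCε pSer729 or PKCδ, with IGFI-βR (membrane) and GAPDH (cytosol) loading controls; densitometry of four independent experiments, normalized to control, t test.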

[5] = target: Protein kinase C eta type (Homo sapiens) (UniProt P24723); test: Inhibition of PKCeta (unknown origin) at 50 uM
Sequence of Protein kinase C eta type (Homo sapiens) (P24723 whole entry): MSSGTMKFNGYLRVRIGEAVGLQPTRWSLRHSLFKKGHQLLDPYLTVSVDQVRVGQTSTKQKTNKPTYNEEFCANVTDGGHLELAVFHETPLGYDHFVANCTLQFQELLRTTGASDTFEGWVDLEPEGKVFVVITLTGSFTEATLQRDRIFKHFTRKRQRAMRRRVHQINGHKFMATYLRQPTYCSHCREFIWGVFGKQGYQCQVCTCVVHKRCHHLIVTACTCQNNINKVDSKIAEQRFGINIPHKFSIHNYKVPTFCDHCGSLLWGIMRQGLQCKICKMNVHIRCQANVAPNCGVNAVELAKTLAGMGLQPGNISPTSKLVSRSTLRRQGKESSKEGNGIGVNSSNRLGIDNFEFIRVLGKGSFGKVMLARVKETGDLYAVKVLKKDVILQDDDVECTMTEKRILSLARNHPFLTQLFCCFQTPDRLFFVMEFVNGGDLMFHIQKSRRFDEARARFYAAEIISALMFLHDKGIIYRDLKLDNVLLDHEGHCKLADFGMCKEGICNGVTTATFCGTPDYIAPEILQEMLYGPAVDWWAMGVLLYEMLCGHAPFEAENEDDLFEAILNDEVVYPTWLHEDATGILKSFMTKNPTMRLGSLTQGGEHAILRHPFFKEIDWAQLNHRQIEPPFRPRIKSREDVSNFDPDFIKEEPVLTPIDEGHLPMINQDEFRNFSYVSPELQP

[6] = target: Protein kinase C alpha type (Homo sapiens) (UniProt P17252); test: Inhibition of PKCalpha (unknown origin) at 50 uM
[7] = target: T1, Protein kinase C epsilon type (Homo sapiens); test: Inhibition of TPA-induced PKCepsilon translocation to cell membrane in human PC3 cells at 50 uM by immunofluorescence analysis; assay type: cell-based; conditions: PC-3
Method in brief: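 PC-3 cells on poly-L-lysine coverslips treated with agent 30 min then 100 nM TPA 5 min; fixed in 4% paraformaldehyde/4% sucrose, permeabilized, stained for PKCε with fluorescent secondary, imaged by microscopy; three independent experiments.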

[8] = target: T1, Protein kinase C epsilon type (Homo sapiens); test: Inhibition of PKCepsilon translocation to cell membrane in human PC3 cells at 25 to 50 uM by densitometric analysis; assay type: cell-based; conditions: PC-3; method in brief: as §3
[9] = target: T1, Protein kinase C epsilon type (Homo sapiens); test: Inhibition of TPA-induced PKCepsilon Ser729 phosphorylation in human PC3 cell membrane at 25 to 50 uM by densitometric analysis; assay type: cell-based; conditions: PC-3; method in brief: as §3
[10] = target: T1, Protein kinase C epsilon type (Homo sapiens); test: Inhibition of recombinant PKCepsilon (unknown origin)-MBP-tagged RACK2 interaction at 25 uM after 1 hr by ELISA-based assay relative to untreated control; values are per cent of control
[11] = target: T1, Protein kinase C epsilon type (Homo sapiens); test: (§4) Inhibition of PKCepsilon-induced phosphorylation of Elk1 in human HeLa cells after 4 hrs by luciferase reporter gene assay; assay type: cell-based
Method in brief: (§5)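 PathDetect HeLa-HLR Elk-1 trans-reporting cells (200 000/well, grown 24 h) starved 16 h in 0.5% FBS medium; agent 30 min, 50 nM TPA 5 min, washed, then 4 h in starvation medium with agent; luciferase read on 20 μg lysate protein; mean ±SD of three experiments normalized to control; IC50 by CalcuSyn.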

[12] = target: T2, Protein kinase C epsilon type; test: as §4; assay type: cell-based; method in brief: as §5
PC-3 = test: Antiproliferative activity against human PC3 cells expressing luciferase gene up to 50 uM; assay type: cell-based
Method in brief: (§6)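 HeLa-HLR and PC-3 cells seeded ~10 000/well; agent added after 4 h at various concentrations for 72 h; growth read by SRB assay; mean ±SD of three independent experiments, triplicate samples each.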

HeLa [13] = test: Antiinvasive activity against human HeLa cells expressing doxycycline-inducible PKCepsilon at 25 uM after 24 hrs; assay type: functional, cell-based
Method in brief: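 Invasion of HeLa cells carrying doxycycline-inducible constitutively active PKCε, PKCε expression induced with doxycycline, through reconstituted basement membrane matrix using a commercial invasion kit per manufacturer; mean of three experiments, normalized to control (100%), t test.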

[14] = target: Protein kinase C delta type (Homo sapiens) (UniProt Q05655); test: Inhibition of PKCdelta translocation to cell membrane in human PC3 cells at 25 to 50 uM by densitometric analysis; assay type: cell-based; conditions: PC-3; method in brief: as §3
Sequence of Protein kinase C delta type (Homo sapiens) (Q05655 whole entry, looked up): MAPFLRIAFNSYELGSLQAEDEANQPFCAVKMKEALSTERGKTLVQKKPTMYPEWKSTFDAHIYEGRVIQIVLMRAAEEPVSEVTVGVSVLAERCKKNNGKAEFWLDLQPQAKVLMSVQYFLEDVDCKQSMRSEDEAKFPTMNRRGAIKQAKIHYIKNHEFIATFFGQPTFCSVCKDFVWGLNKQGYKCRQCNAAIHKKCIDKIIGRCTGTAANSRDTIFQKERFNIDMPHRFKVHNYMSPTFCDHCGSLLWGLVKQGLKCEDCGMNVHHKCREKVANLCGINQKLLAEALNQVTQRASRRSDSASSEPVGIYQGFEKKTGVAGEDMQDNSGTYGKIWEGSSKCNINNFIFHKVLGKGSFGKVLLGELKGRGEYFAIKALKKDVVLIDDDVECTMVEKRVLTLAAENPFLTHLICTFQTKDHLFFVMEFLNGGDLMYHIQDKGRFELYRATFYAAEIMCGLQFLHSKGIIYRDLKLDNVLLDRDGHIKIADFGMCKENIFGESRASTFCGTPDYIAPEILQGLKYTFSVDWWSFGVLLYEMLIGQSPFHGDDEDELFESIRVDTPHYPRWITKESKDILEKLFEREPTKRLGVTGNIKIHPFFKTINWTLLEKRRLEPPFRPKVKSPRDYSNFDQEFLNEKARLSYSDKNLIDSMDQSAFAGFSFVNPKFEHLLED

[15] = target: T3, NUAK family SNF1-like kinase 1 (Homo sapiens) (UniProt O60285); test: Inhibition of NUAK1 (unknown origin) at 25 uM; values are per cent of control
T3 sequence (whole entry): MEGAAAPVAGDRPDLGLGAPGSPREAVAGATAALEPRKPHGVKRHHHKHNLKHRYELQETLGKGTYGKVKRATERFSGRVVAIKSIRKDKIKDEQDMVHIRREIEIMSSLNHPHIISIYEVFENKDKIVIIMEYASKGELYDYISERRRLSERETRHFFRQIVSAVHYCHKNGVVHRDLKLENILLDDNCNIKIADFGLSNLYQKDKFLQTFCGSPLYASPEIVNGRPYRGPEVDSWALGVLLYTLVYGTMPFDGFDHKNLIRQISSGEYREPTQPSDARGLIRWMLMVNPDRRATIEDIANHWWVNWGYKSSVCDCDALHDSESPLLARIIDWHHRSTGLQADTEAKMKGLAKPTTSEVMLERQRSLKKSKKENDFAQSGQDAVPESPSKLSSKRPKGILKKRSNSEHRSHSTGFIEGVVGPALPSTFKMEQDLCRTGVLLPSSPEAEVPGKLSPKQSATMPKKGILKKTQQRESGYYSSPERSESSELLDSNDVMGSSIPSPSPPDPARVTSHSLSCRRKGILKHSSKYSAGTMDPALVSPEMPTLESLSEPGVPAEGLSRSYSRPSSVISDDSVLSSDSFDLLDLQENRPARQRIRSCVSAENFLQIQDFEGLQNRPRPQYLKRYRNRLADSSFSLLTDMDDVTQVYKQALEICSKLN

[16] = target: Serine/threonine-protein kinase pim-3 (Homo sapiens) (UniProt Q86V86); test: Inhibition of PIM3 (unknown origin) at 25 uM; values are per cent of control
[17] = target: Protein kinase C beta type (Homo sapiens) (UniProt P05771); test: Inhibition of recombinant GST-tagged PKCbeta2 (unknown origin)-His-tagged RACK1 interaction after 1 hr by ELISA-based assay relative to untreated control
Sequence of Protein kinase C beta type (Homo sapiens) (P05771 2-671 limits assumed): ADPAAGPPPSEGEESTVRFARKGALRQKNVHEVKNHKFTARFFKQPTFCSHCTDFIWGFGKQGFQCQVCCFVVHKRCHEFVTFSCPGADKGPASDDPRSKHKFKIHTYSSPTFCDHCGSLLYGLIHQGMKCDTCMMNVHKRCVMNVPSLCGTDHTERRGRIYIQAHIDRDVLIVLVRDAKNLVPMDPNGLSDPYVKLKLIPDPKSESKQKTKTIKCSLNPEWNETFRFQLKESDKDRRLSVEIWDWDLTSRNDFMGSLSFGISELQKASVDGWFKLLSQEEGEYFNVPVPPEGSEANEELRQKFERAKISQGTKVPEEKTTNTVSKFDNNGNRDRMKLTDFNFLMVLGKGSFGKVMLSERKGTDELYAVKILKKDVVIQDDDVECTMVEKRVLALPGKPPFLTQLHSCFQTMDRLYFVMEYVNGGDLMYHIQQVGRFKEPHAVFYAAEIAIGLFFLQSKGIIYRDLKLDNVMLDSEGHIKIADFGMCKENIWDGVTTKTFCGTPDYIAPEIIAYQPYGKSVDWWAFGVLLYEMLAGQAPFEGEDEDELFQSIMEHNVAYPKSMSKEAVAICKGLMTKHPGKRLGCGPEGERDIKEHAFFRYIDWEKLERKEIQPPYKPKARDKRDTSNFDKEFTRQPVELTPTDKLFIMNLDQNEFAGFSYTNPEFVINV
Method in brief: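 ELISA: 200 ng His-tagged RACK1 coated overnight at 4 °C; agent added 30 min at room temperature; 500 ng GST-PKCβII activated with CaCl2, phosphatidylserine and TPA for 10 min, then bound 1 h; detected with anti-GST and HRP secondary, ABTS colour at 420 nm.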

[18] = target: Mitogen-activated protein kinase 3 (Homo sapiens) (UniProt P27361); test: Inhibition of ERK1 (unknown origin) at 25 uM; values are per cent of control
Sequence of Mitogen-activated protein kinase 3 (Homo sapiens) (P27361 whole entry): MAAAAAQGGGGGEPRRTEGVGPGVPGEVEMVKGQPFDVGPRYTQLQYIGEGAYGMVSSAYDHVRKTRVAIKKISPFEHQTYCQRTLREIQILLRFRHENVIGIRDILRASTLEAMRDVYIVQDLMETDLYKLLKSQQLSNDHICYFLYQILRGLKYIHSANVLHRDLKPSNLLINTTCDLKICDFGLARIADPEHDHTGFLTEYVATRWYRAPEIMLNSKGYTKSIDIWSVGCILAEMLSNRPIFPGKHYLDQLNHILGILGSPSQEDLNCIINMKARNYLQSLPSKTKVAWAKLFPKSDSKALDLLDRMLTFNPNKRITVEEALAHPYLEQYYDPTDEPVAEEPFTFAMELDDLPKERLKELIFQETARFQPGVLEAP

HeLa [19] = test: Antimigratory activity against human HeLa cells expressing doxycycline-inducible PKCepsilon at 25 uM after 24 hrs by scratch migration assay; assay type: functional, cell-based
Method in brief: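 HeLa cells carrying doxycycline-inducible constitutively active PKCε grown to log phase; ~1 mm scratch made in monolayer with pipet tip, washed with PBS, then given 2 μg/mL doxycycline plus 25 μM test agent for 24 h; controls untreated or doxycycline plus DMSO; gap closure viewed by microscope.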

HeLa [20] = test: Antiproliferative activity against human HeLa cells expressing luciferase gene up to 50 uM; assay type: cell-based; method in brief: as §6
[21] = target: Protein kinase C beta type (Homo sapiens) (UniProt P05771); test: Inhibition of PKCbeta1 (unknown origin) at 50 uM
[22] = target: T1, Protein kinase C epsilon type (Homo sapiens); test: Inhibition of PKCepsilon-induced phosphorylation of MARCKS in human HeLa cells at 50 uM by SDS-PAGE analysis; assay type: cell-based
Method in brief: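 HeLa cells serum-starved 16 h, treated with 50 μM agent for 30 min with 100 nM TPA for the last 10 min; 150 μg lysate protein on SDS 8–16% gels, blotted for MARCKS pSer152/156 with tubulin loading control; densitometry of three independent experiments.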

[23] = target: Tyrosine-protein kinase BTK (Homo sapiens) (UniProt Q06187); test: Inhibition of BTK (unknown origin) at 25 uM; values are per cent of control
Sequence of Tyrosine-protein kinase BTK (Homo sapiens) (Q06187 whole entry): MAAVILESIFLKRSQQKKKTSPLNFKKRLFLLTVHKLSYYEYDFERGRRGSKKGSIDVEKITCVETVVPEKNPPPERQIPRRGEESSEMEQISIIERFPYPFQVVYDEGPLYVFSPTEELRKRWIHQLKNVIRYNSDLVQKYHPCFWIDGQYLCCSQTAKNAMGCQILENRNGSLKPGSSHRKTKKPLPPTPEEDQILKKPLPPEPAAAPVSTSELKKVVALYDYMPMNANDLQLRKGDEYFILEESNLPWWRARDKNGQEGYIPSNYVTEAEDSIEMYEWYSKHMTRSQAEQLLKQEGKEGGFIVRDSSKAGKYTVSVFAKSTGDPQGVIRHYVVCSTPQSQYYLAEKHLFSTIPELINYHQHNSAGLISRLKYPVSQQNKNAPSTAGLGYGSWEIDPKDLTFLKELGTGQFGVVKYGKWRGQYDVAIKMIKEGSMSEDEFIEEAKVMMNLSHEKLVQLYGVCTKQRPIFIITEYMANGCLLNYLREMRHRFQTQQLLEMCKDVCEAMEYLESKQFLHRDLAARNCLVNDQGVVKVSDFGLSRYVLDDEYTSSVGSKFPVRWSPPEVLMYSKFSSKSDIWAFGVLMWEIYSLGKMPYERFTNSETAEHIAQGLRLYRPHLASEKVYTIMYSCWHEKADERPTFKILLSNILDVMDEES

[24] = target: Ribosomal protein S6 kinase alpha-3 (Homo sapiens) (UniProt P51812); test: Inhibition of RSK2 (unknown origin) at 25 uM; values are per cent of control
Sequence of Ribosomal protein S6 kinase alpha-3 (Homo sapiens) (P51812 whole entry): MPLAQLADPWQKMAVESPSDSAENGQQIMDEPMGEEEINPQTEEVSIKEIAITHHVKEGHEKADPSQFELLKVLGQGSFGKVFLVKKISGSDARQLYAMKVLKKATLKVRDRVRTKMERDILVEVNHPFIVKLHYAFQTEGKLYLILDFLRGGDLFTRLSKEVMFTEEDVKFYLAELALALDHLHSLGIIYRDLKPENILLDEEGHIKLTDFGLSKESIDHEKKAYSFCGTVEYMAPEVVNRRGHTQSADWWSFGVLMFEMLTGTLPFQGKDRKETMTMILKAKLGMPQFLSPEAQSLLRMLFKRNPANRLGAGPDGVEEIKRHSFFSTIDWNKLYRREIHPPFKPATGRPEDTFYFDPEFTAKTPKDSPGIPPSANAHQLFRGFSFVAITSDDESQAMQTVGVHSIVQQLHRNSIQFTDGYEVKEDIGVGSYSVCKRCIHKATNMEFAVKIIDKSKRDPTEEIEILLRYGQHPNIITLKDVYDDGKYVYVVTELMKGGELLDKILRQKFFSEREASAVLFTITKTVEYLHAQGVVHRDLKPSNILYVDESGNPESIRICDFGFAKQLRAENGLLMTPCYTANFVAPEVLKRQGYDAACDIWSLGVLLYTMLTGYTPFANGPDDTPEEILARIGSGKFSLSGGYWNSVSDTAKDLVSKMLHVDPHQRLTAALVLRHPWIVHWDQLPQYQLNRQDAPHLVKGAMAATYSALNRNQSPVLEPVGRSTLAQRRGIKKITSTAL

COC(=O)c1cccc(NC(=O)c2sc3nc4cc5c(cc4cc3c2N)OCO5)c1
residual binding, % of control [1]: 30.8%

COc1ccc2cc3c(N)c(C(=O)Nc4c(C)cccc4C)sc3nc2c1
residual binding, % of control [1]: 60.8%

CC(O)c1cccc(NC(=O)C2Sc3nc4cc5c(cc4cc3C2N)OCCO5)c1 (centres undefined)
residual binding, % of control [1]: 102%

Nc1c(C(=O)Nc2cccc(Cl)c2)sc2nc3cc4c(cc3cc12)OCCO4
residual binding, % of control [1]: 58%

CO/N=C(\C)c1cccc(NC(=O)c2sc3nc4cc5c(cc4cc3c2N)OCCO5)c1
residual binding, % of control [1]: 48.3%

CCOc1ccc2nc(NC(=O)c3sc4nc5cc(OC)ccc5cc4c3N)sc2c1
residual binding, % of control [1]: 37.7%
IC50 [2]: 25.5 µM

COc1ccc2nc3sc(C(=O)Nc4ccc(N5CCOCC5)cc4)c(N)c3cc2c1
residual binding, % of control [1]: 32.9%

C/C(=N\O)c1cccc(NC(=O)c2sc3nc4cc5c(cc4cc3c2N)OCCO5)c1
residual binding, % of control [1]: 46.2%

C/C(=N\OCC(=O)O)c1cccc(NC(=O)c2sc3nc4cc5c(cc4cc3c2N)OCCO5)c1
residual binding, % of control [1]: 59.3%

CCOC(=O)Cc1csc(NC(=O)c2sc3nc4ccc(OCC)cc4cc3c2N)n1
residual binding, % of control [1]: 32.4%

H-EAVSLKPTRRRRRRR-OH
IC50 [2]: 1.02 µM

COC(=O)c1cccc(NC(=O)c2sc3nc4cc5c(cc4cc3c2N)OCCO5)c1
residual binding, % of control [1]: 90.9%

CC(=O)c1ccc(NC(=O)c2sc3nc4cc5c(cc4cc3c2N)OCCO5)cc1
residual binding, % of control [1]: 22.8%

CC(=O)c1cccc(NC(=O)c2sc3nc4cc5c(cc4cc3c2N)OCCO5)c1
inhibition (Gallus gallus): Active
residual binding, % of control [3]: 23.6%
inhibition [4]: Active
inhibition [5]: 80%
inhibition [6]: 80%
inhibition [7]: Active
inhibition [8]: Active
inhibition [9]: inactive
residual activity [10]: 13.3%
inhibition [11]: Dose-dependent effect
IC50 [12]: 11.2 µM
Activity (PC-3): Non-toxic
inhibition (HeLa [13]): Active
inhibition [14]: inactive
residual activity [15]: 49%
residual activity [16]: 46%
inhibition [1]: Dose-dependent effect
IC50 [2]: 5.9 µM
inhibition [17]: inactive
residual activity [18]: 55%
inhibition (HeLa [19]): Active
Activity (HeLa [20]): Non-toxic
inhibition [21]: 80%
inhibition [22]: Active
residual activity [23]: 42%
residual activity [24]: 27%

H-EAVSLKPT-OH
IC50 [2]: 1.02 µM

CCOC(=O)c1cccc(NC(=O)c2sc3nc4ccc(OC)cc4cc3c2N)c1
residual binding, % of control [1]: 29.6%

CCOc1ccc2nc3sc(C(=O)Nc4ccc(F)cc4)c(N)c3cc2c1
residual binding, % of control [1]: 60.5%

CC(=O)c1cccc(NC(=O)c2cc3cc4cc5c(cc4nc3s2)OCCO5)c1
residual binding, % of control [1]: 64.9%

COc1ccc(NC(=O)c2sc3nc4ccccc4cc3c2N)cc1
residual binding, % of control [1]: 42.7%

O=C1NC(=O)N(Cc2ccccc2)C(=O)/C1=C\c1ccc2c(c1)OCO2
IC50 [2]: 28.5 µM

Nc1c(C(=O)Nc2cccc(Cl)c2Cl)sc2nc3cc4c(cc3cc12)OCCO4
residual binding, % of control [1]: 57.6%

CC(=O)c1cccc(NC(=O)c2sc3nc4cc5c(cc4cc3c2N)OCO5)c1
residual binding, % of control [1]: 58.9%

CC(=O)c1cccc(NC(=O)c2cc3cc4cc5c(cc4nc3s2)OCO5)c1
residual binding, % of control [1]: 51.2%
